The results in this text go back to ChEMBL document CHEMBL4033667, “Design, synthesis, and identification of a novel napthalamide-isoselenocyanate compound NISC-6 as a dual Topoisomerase-IIα and Akt pathway inhibitor, and evaluation of its anti-melanoma activity” (Eur J Med Chem, 2017).

The nature of data set [1]: Antiproliferative activity against human 1205 Lu cells harboring BRAF V600E mutant after 72 hrs by MTT assay. The format is functional, cell-based. Put shortly:
(§1)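 MTT viability in melanoma lines grown in DMEM with 10% FBS and pen/strep at 37 °C, 5% CO2. 3000 cells/well, settled overnight, then exposed to compound (0 to 50 µM) in triplicate for 24, 48 or 72 h. MTT (5.0 mg/mL solution) added 3 h before termination. IC50 from non-linear regression (variable slope), mean ± SD.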
(In general: Tetrazolium assays rely on reduction of a dye to a coloured formazan, in cell work by metabolically active cells.)

Data set [2] in a line: Antiproliferative activity against human A375M cells harboring BRAF V600E mutant after 48 hrs by MTT assay. The format is functional, cell-based. An outline of the steps:
as §1

Data set [3] has as its system CHL-1. Kind of data set: Antiproliferative activity against human CHL-1 cells harboring wild type BRAF after 48 hrs by MTT assay. The format is functional, cell-based. The note with it: CHL-1, 48 h. Put shortly:
as §1

The subject of a further data set is NHDF. Kind of data set: Cytotoxicity against human NHDF cells assessed as reduction in cell viability at 2.5 uM after 48 hrs by MTT assay. The format is cell-based. An outline of the steps:
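nHDF normal fibroblasts grown in serum-free fibroblast basal medium with growth kit and pen/strep/amphotericin B. Treated 48 h at set concentrations, with viability read by MTT assay.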

For data set [4], the target named is RAC-alpha serine/threonine-protein kinase (Homo sapiens) (UniProt P31749). Kind of data set: Inhibition of Akt-phosphorylation in human UACC-903 cells after 24 hrs by Western blot analysis. The format is cell-based. An outline of the steps: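 UACC903 cells treated with increasing doses for 24 h, then lysed in RIPA with protease and phosphatase inhibitors and spun 15,000 rpm for 10 min. Lysates resolved on 4-12% gel, moved to PVDF and probed for phospho-Akt and pan-Akt. β-actin served as loading control; detection by ECL.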
RAC-alpha serine/threonine-protein kinase (Homo sapiens), sequence (P31749 whole entry): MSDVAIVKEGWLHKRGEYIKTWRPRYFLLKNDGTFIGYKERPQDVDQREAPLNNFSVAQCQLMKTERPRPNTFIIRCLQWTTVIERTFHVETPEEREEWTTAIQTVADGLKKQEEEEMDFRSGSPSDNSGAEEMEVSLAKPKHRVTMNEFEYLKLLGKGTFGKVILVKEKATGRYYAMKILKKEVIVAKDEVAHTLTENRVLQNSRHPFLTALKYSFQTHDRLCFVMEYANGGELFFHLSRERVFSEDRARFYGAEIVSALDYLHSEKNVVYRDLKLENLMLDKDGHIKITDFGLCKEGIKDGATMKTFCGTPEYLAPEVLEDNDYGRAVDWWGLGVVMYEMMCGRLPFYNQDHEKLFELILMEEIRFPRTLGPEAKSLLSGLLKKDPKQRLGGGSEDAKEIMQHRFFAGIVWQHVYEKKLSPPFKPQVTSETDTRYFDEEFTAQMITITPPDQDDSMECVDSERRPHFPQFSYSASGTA
Background: Immunoblotting shows a protein as a band on a membrane.

The subject of data set [5] is UACC-903. The data set is described as follows: Induction of apoptosis in human UACC-903 cells assessed as late apoptotic cells at 5 uM after 24 hrs by Annexin-V/7-AAD staining-based fluorescence assay (reference value: 2.78%). The format is functional.
The test system of data set [6] is UACC-903. Kind of data set: Induction of apoptosis in human UACC-903 cells assessed as increase in caspase 3/7 activity by measuring early apoptotic cells at 5 uM after 24 hrs by 7-AAD staining-based fluorescence assay (reference value: 16.08%). The format is functional. An outline of the steps: (§2)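 Muse caspase-3/7 kit on UACC903 cells after 24 h at given doses or DMSO. Cell-permeant NucView DEVD-linked DNA dye fluoresces after cleavage by active caspase 3/7. 7-AAD marks cells with compromised membranes. Gates: live, early apoptotic (caspase+/7-AAD−), late apoptotic (both +), necrotic (7-AAD+ only).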

The test system of data set [7] is UACC-903. Kind of data set: Induction of apoptosis in human UACC-903 cells assessed as increase in caspase 3/7 activity by measuring necrotic cells at 5 uM after 24 hrs by 7-AAD staining-based fluorescence assay (reference value: 0.34%). The format is functional. An outline of the steps:
as §2

The subject of data set [8] is UACC-903. Kind of data set: Induction of apoptosis in human UACC-903 cells assessed as increase in caspase 3/7 activity by measuring viable cells at 10 uM after 24 hrs by 7-AAD staining-based fluorescence assay (reference value: 77.50%). The format is functional. An outline of the steps:
as §2

A further data set deals with Mus musculus. Kind of data set: Toxicity in Harlan Sprague Dawley mouse xenografted with human UACC-903 cells assessed as body weight loss at 0.6 umole, ip administered 3 times a week measured during compound dosing relative to control. It is filed as organism-based. The following applies: in vivo. An outline of the steps:
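5×10^6 UACC 903 cells in 0.2 mL DMEM/10% FBS injected s.c. into both flanks of 4-6 week female athymic nude mice. From day 6, randomised groups (5 mice, 2 tumours each) received i.p. DMSO or 0.6 µmole in DMSO (100 µL) three times weekly. Caliper tumour volume and body weight taken thrice weekly to day 40; mean ± SEM.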
On the technique in general: A xenograft is tissue or cells of one species grown in another, often human tumour cells in immunodeficient mice.

The subject of data set [9] is CHL-1. The data set is described as follows: Potency index, ratio of PLX-4032 IC50 to test compound IC50 for human CHL-1 cells harboring wild type BRAF after 72 hrs. The format is functional.

SMILES strings stand for the structures.

In general, IC50 refers to the concentration that inhibits the measured activity by half. Lower therefore signals greater potency in that assay. Take `O=C1c2cccc3cccc(c23)C(=O)N1CCCCCCN=C=[Se]`: the concentration for half-maximal inhibition (IC50) in [1] came to 13.4 µM; in [2] it was 2.7 µM; in the data set on CHL-1 [3], 1.5 µM. In addition, the Activity in the data set on NHDF is listed as greater than 70%; in the data set on UACC-903 [5] it was 4.52%; in the data set with UACC-903 [6], 20.72%; in the data set with UACC-903 [7], 0.08%; with UACC-903 [8], 54.44%; with Mus musculus it was “Non-Toxic”. Moreover, the inhibition entry in [4] was “Dose-dependent effect”. For the same molecule, the “Ratio IC50” value in the data set with CHL-1 [9] stood at 15.
